Assay outcomes deposited in PubChem by several laboratories.
UBC13 polyUb = UBC13 polyubiquitin chain formation inhibitors, primary screen, biochemical, TR-FRET, uHTS | 330,000 tested, 0.47% active | Ubiquitin-conjugating enzyme E2 N (Homo sapiens), P61088 | inhibition, % at 20 µM; in the data active = inhibition above about 45%, passing the limit was not always enough
SR-BI uptake up = activators of SR-BI mediated DiI-HDL uptake, primary screen, ldlA[mSR-BI] CHO cells, DiI fluorescence; AID 504775, 2011; 3 h; 100 = double the neutral-control signal; activation, % at 12.5 µM; 320,000 tested, 0.096% active;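 active = mean replicate activation of at least 60% and every replicate at or above 60%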;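 also: 0% = median plate neutral-control signal and 100% = twice that signal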
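System: CHO ldlA[mSR-BI] cells / Medium: HEPES-buffered (25 mM, pH 7.4) F12 plus 0.5% BSA / Probe or stimulus: labelled HDL, 10 µg/mL / Doses: single compound concentration, delivered by pin transfer / Schedule: 3 h, 37 °C / Measured by: DiI fluorescence, bottom read / Measure: cell-associated DiI fluorescence as measure of HDL uptake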
Neddylation inh = inhibitors of cullin neddylation, primary screen, biochemical, TR-FRET, uHTS, NAE and Ubc12; NEDD8-conjugating enzyme Ubc12 (Homo sapiens) + NEDD8-activating enzyme E1 regulatory …; inhibition, % at 25 µM; 360,000 tested, 0.58% active; in the data active = inhibition above about 36%
SR-BI HDL uptake = inhibitors of SR-BI mediated HDL lipid uptake, primary screen, ldlA[mSR-BI] cells, fluorescence, single point; Scavenger receptor class B member 1 (Mus musculus), Q61009; ldlA[mSR-BI] CHO cells, DiI-HDL uptake fluorescence, 3 h; inhibition, % at 12.5 µM; 320,000 tested, 0.96% active; AID 488896, 2010;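 active = mean replicate inhibition of at least 70% and a set share of replicates each scoring 70 or more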;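 also: 0% = median of neutral control wells and 100% = median of positive control wells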
Starred values were filed as active, the others as inactive. This is a sample that favours compounds with a hit; in the whole collection about 1.9% have one here.

For CCc1ccc(-c2cc3c(=O)n(CC(=O)N4CCCCCC4)nc(C)n3n2)cc1 the results were UBC13 polyUb 5, SR-BI uptake up 5, Neddylation inh -14 and SR-BI HDL uptake -5.
Screening CCOc1ccccc1NCc1cc(=O)oc2cc(C)c(O)cc12 returned UBC13 polyUb 4, SR-BI uptake up -74, Neddylation inh 5 and SR-BI HDL uptake 74*.
`CCCCNc1c(-c2cccc(-c3ccc(OC)cc3)c2)nc2cc(C)ccn12` gave UBC13 polyUb 25, SR-BI uptake up -73 and SR-BI HDL uptake 73*.
For Cc1cccc2sc(NC(=O)C3CC3)nc12 the results were UBC13 polyUb -7, SR-BI uptake up -5, Neddylation inh 2 and SR-BI HDL uptake 5.
Screening CN(CC(=O)Nc1ccc(F)cc1)C(=O)C1CCN(C(=O)Nc2ccccc2)CC1 returned UBC13 polyUb 10, SR-BI uptake up 0, Neddylation inh 6 and SR-BI HDL uptake 0.
For O=c1c2c(nc3c(-c4ccccc4)c[nH]n13)CCCC2 the results were UBC13 polyUb 8, SR-BI uptake up 15, Neddylation inh 38* and SR-BI HDL uptake -15.
`O=c1cc2oc3cc(O)c(O)cc3c(-c3ccccc3[N+](=O)[O-])c-2cc1O` gave UBC13 polyUb -27, SR-BI uptake up -90, Neddylation inh -71 and SR-BI HDL uptake 90*.
Cc1ccc(NC(=O)c2ccc3c(c2)CCN3S(C)(=O)=O)cc1 was read as Neddylation inh 4.
Screening CCCc1c(-c2ccc(Cl)cc2)ncn1Cc1cccc(-c2ccccc2)c1 returned Neddylation inh 3.
COc1ccc(/C=C/C(=O)Nc2cccc(S(=O)(=O)N3CCCC3)c2)cc1OC was read as UBC13 polyUb -8, SR-BI uptake up -80, Neddylation inh 32 and SR-BI HDL uptake 80*.
`COc1cccc(/C=N/NC(=O)c2c(C)nc3ccc(Br)cn23)c1O` gave UBC13 polyUb -22, SR-BI uptake up -100, Neddylation inh 15 and SR-BI HDL uptake 100*.
Screening Cc1cc(C(=O)N/N=C/c2cc(Br)cc(Br)c2OC(=O)c2ccccc2)n[nH]1 returned UBC13 polyUb -22.
CCCCc1ccc(N=N/C(C(=O)Nc2ccc(NC(C)=O)cc2OC)=C(/C)O)cc1 was read as UBC13 polyUb -2, SR-BI uptake up -78, Neddylation inh -5 and SR-BI HDL uptake 78*.
`Oc1ccccc1N=Nc1ccccc1O` gave SR-BI uptake up -87, Neddylation inh -22 and SR-BI HDL uptake 87*.
`CC(=O)NC(C)(c1ccccc1)c1nc(-c2cccc3cccnc23)cs1` (stereo not given) gave Neddylation inh 3.
CCOc1c(Br)cc(/C=C2/SC(=O)N(CC(=O)N3CCCC3)C2=O)cc1OC was read as UBC13 polyUb 2, SR-BI uptake up -60, Neddylation inh 38 and SR-BI HDL uptake 60.
Screening CCOC(=O)c1nn2c(C(F)(F)F)cc(-c3ccc(OC)cc3)nc2c1Br returned UBC13 polyUb 24, SR-BI uptake up -103, Neddylation inh -51 and SR-BI HDL uptake 104*.
Screening COc1cc(NC(=O)c2cc3ccccc3cc2OC)ccc1NC(=O)c1cccs1 returned UBC13 polyUb -4 and SR-BI HDL uptake 71*.
`Cc1ccc(Cl)c2sc(NC(=O)C3=COCCO3)nc12` gave UBC13 polyUb 7, SR-BI uptake up -42, Neddylation inh 9 and SR-BI HDL uptake 42.
For CC1(C(=O)Nc2cccc3ccccc23)CCN1C(=O)C1(c2ccccc2)CCCC1 (stereo not given) the results were Neddylation inh 5.
For O=C(c1cc(-c2ccco2)nc2ccccc12)N1CCCC(C(F)(F)F)C1 (stereo not given) the results were UBC13 polyUb 26, SR-BI uptake up -7, Neddylation inh 60* and SR-BI HDL uptake 7.
Screening CCOC(=O)c1ccc(NC(=O)C(=O)NCC2(c3ccc(OC)cc3)CCOCC2)cc1 returned UBC13 polyUb 4, SR-BI uptake up -14, Neddylation inh -12 and SR-BI HDL uptake 14.
Screening CCCCCn1c(N)c(-c2nc3ccccc3s2)c2c([N+](=O)[O-])nn(CC)c(=O)c21 returned UBC13 polyUb -25, SR-BI uptake up -83, Neddylation inh -1 and SR-BI HDL uptake 83*.
`CCOc1ccc2oc(C(=O)NNC(=O)c3ccccc3O)c(C)c2c1` gave UBC13 polyUb -2, SR-BI uptake up -131, Neddylation inh 2 and SR-BI HDL uptake 131*.
`O=C1Nc2ccccc2N(C(=O)c2ccc3ccccc3c2)C1c1nc2ccccc2[nH]1` (stereo not given) gave Neddylation inh -9.
O=C1NC[C@H](CCCCN2C[C@@H](Cc3ccccc3)N(CCC3CCCCC3)C(=O)C2=O)N(CCC2CCCCC2)C1=O was read as Neddylation inh -5.
`CCOc1ccc(C(=O)Nc2c3c(nn2C(C)(C)C)CSC3)cc1OCC` gave UBC13 polyUb 3, SR-BI uptake up -75, Neddylation inh -2 and SR-BI HDL uptake 75*.
`COc1ccc(-c2cc(C(=O)NCC3CCCO3)c3cc(C)ccc3n2)cc1` (stereo not given) gave UBC13 polyUb 15, SR-BI uptake up -72 and SR-BI HDL uptake 72*.
Screening Nc1ccc(N=Nc2ccccc2O)c(N)c1 returned UBC13 polyUb -415 and Neddylation inh -139.
For CCOC(=O)c1c(NC(=O)c2ccn(CC)n2)sc2c1CCCC2 the results were UBC13 polyUb 24, SR-BI uptake up -72 and SR-BI HDL uptake 72*.
O=C(NNC(=O)c1ccccc1O)c1ccc(-c2ccc([N+](=O)[O-])cc2)o1 was read as UBC13 polyUb -21, SR-BI uptake up -121, Neddylation inh -21 and SR-BI HDL uptake 121*.
`O=C(NN=C1CCCC1)c1ccc(Cl)cc1` gave UBC13 polyUb -1, SR-BI uptake up 6, Neddylation inh -1 and SR-BI HDL uptake -6.
Screening COc1ccc(CCNC(=O)c2ccc(CNS(=O)(=O)c3cccc(Cl)c3)cc2)cc1OC returned UBC13 polyUb -8, SR-BI uptake up -81, Neddylation inh 3 and SR-BI HDL uptake 81*.
CC(C)C[C@H]1CN(CCCC[C@@H]2CNC(=O)C(=O)N2CCc2ccccc2)C(=O)C(=O)N1CCc1ccccc1 was read as Neddylation inh -4.
